One experiment deals with HIV-1 Ba-L. Briefly: CCR5-tropic MAGI antiviral assay. To be noted: Ba-L virus. The format is cell-based.
In experiment [1] the target is gp41 hydrophobic pocket (Fe(env2.0)3) (Human immunodeficiency virus type 1 group M subtype B, UniProt P04578). The experiment is described as follows: Fluorescence competitive binding assay for the hydrophobic pocket, Fe. Set-up: species or system HIV-1. As to conditions: for Ki: Inhibition constant KI, dimers, 1:1 binding model with Rt = 7.2 µM, poor fit; for improvement (reduction) of KI over the respective monomer: compared with monomers 3 and 4.

In the next experiment the test system is HIV-1 Ba-L and IIIB. Briefly: Virus-cell fusion. The format is cell-based. To be noted: for IC50: Human immunodeficiency virus 1, BAL|IIIB, read-out: IC50 against VCF; for activity against VCF: result in words. An outline of the steps:
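MAGI-CCR5 cells, 10,000 per well, grown overnight in DMEM with 10% FBS. Medium replaced with test compound at 6 dilutions, each in triplicate. HIV-1 Ba-L (CCR5-tropic) or IIIB (CXCR4-tropic) added at ~10 TCID50/well. Assay run at 2% serum and incubated 48 h. Read-out is Tat-induced β-Gal expression by chemiluminescence.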

Experiment [2] has as its target gp41 hydrophobic pocket (Fe(envC)3) (Human immunodeficiency virus type 1 group M subtype B, UniProt P04578). Briefly: Surface plasmon resonance. The format is binding, HIV-1. To be noted: for kd: SPR 1:1 binding kinetic analysis, RUmax fixed; for kd1 / kd2: bivalent binding model.
Another experiment deals with HIV-1 IIIB. The experiment is described as follows: CXCR4-tropic MAGI antiviral assay. To be noted: IIIB virus. The format is cell-based.
Another experiment has as its system HXB2 Env. As to conditions: read-out: IC50 CCF; cell-cell fusion, three-subunit peptidomimetics; cited from earlier work.

As a reminder, the Ki is the dissociation constant of the complex between target and ligand, obtained from inhibition or displacement. Lower therefore signals tighter binding. For orientation: IC50 means the concentration needed to halve the response being measured.

In the case of `O=C(CCC(=O)Nc1ccc(C(=O)N[C@@H](Cc2c[nH]c3ccccc23)C(=O)O)cc1OCCc1c[nH]c2ccccc12)NCCOCCOCCOCCNC(=O)CCC(=O)Nc1ccc(C(=O)N[C@@H](Cc2c[nH]c3ccccc23)C(=O)O)cc1OCCc1c[nH]c2ccccc12` [Compound 7], the “residual fusion activity at plateau of antiviral activity” value in the experiment with HIV-1 Ba-L is given as ~ 20%. In experiment [1], this compound showed an inhibitory constant (Ki) of 1 µM. Also, the 50% inhibitory concentration (IC50) in the experiment on HIV-1 Ba-L and IIIB lay in the range of 3 to 5 µM. For the same compound, in experiment [2], the kd stood at 0.060 s⁻¹, the kd1 was found to be 0.0869 s⁻¹ and the kd2 is 0.0145 s⁻¹. Moreover, in the experiment on HIV-1 IIIB, the “residual fusion activity at plateau of antiviral activity” value is recorded as ~ 6%.

Turning to `O=C(CCc1c[nH]c2ccccc12)NCCCCCC(=O)Nc1ccc(C(=O)N[C@@H](Cc2c[nH]c3ccccc23)C(=O)O)cc1OCCc1c[nH]c2ccccc12` [Compound 10], the “improvement (reduction) of KI over the respective monomer” value in experiment [1] is on record as 6 fold. Also, in the experiment on HIV-1 Ba-L and IIIB, the concentration for half-maximal inhibition (IC50) was 13 to 17 µM. Moreover, the kd in experiment [2] is 0.093 s⁻¹.

In the case of `Nc1ccc(C(=O)N[C@@H](Cc2c[nH]c3ccccc23)C(=O)O)cc1OCc1ccc(Cl)cc1` [Compound 4, H2N-[Phe4Cl]-Trp-OH], the “activity against VCF” value with HIV-1 Ba-L and IIIB is listed as “ineffective”. Further, the kd in experiment [2] came to 0.820 s⁻¹.

In the case of H2N-Asn-[Trp]-Trp-COOH, the IC50 in the experiment with HXB2 Env was 6 µM.

With H2N-Trp-[Trp]-Leu-COOH, the IC50 in the experiment with HXB2 Env was 5 µM.

In the case of `Nc1ccc(C(=O)N[C@@H](Cc2c[nH]c3ccccc23)C(=O)O)cc1OCCc1c[nH]c2ccccc12` [Compound 3, H2N-[Trp]-Trp-OH], the “activity against VCF” value with HIV-1 Ba-L and IIIB is on record as “ineffective”. Further, in experiment [2], the kd is 0.834 s⁻¹.

For `O=C(CCc1c[nH]c2ccccc12)NCCCCCC(=O)Nc1ccc(C(=O)N[C@@H](Cc2c[nH]c3ccccc23)C(=O)O)cc1OCc1ccc(Cl)cc1` [Compound 11], the “improvement (reduction) of KI over the respective monomer” value in experiment [1] is 6 fold. In the experiment on HIV-1 Ba-L and IIIB, the 50% inhibitory concentration (IC50) fell in the range of 13 to 17 µM. This compound displayed a kd in experiment [2] of 0.186 s⁻¹.

As for `O=C(CCC(=O)Nc1ccc(C(=O)N[C@@H](Cc2c[nH]c3ccccc23)C(=O)O)cc1OCc1ccc(Cl)cc1)NCCOCCOCCOCCNC(=O)CCC(=O)Nc1ccc(C(=O)N[C@@H](Cc2c[nH]c3ccccc23)C(=O)O)cc1OCc1ccc(Cl)cc1` [Compound 8], the affinity in experiment [1], expressed as Ki, was 5.3 µM. Moreover, in the experiment on HIV-1 Ba-L and IIIB, the IC50 is 3 to 5 µM. For the same compound, in experiment [2], the kd came out at 0.037 s⁻¹, the kd1 came out at 0.0638 s⁻¹ and the kd2 worked out at 0.0033 s⁻¹.
